According to ChEMBL document CHEMBL1773010, “Cytotoxic and apoptosis-inducing activities of limonoids from the seeds of Azadirachta indica (neem)” (J Nat Prod, 2011):
pIC50: −log10 of the molar value. Activity calls are given as the source filed them. The calls are words filed in the database; no cut-off is given here.

Key:
HL-60 [1] = test: Induction of apoptosis in human HL60 cells assessed as early apoptotic cells at 30 uM after 24 hrs using annexin-V FITC and PI staining by flow cytometry; type: functional
Summary of the method: (§1)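 HL60 cells (1 × 10^5) exposed to 30 μM final compound for 8 or 24 h. Cells were washed in annexin-binding buffer, stained with annexin V-FITC and PI for 10 min, and analyzed by flow cytometry (FL1 and FL2). Quadrants: early apoptotic annexin+/PI−, late apoptotic double positive, necrotic annexin−/PI+. Values are means of three experiments.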

HL-60 [2] = test: Induction of apoptosis in human HL60 cells assessed as decrease in procaspase-3 level at 30 uM after 24 hrs by Western blot analysis; type: functional, cell-based
Summary of the method: (§2)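 HL60 cells (4 × 10^5) exposed to 30 μM final compound for 8 and 24 h, then lysed. Total protein was run on 15% SDS-PAGE and transferred to PVDF. Membranes were probed overnight at 4 °C with antibodies to caspase-3, cleaved caspase-3, caspase-8 and caspase-9, with β-actin as loading control.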

HL-60 [3] = test: Induction of apoptosis in human HL60 cells assessed as early apoptotic cells at 30 uM after 8 hrs using annexin-V FITC and PI staining by flow cytometry; type: functional; summary of the method: as §1
HL-60 [4] = test: Induction of apoptosis in human HL60 cells assessed as decrease in procaspase-9 level at 30 uM after 24 hrs by Western blot analysis; type: functional, cell-based; summary of the method: as §2
HL-60 [5] = test: Induction of apoptosis in human HL60 cells assessed as late apoptotic cells at 30 uM after 24 hrs using annexin-V FITC and PI staining by flow cytometry; type: functional; summary of the method: as §1
HL-60 [6] = test: Cytotoxicity against human HL60 cells assessed as cell viability after 48 hrs by MTT assay; type: functional, cell-based; settings: HL-60, 48 h
Summary of the method: (§3)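 Cells seeded at 3 × 10^3 per well and exposed to compounds from 1 × 10^-4 to 1 × 10^-6 M for 48 h. MTT was then added for 3 h, formazan dissolved in 0.04 M HCl in 2-propanol, and absorbance read at 570 nm against 630 nm. IC50 is the concentration giving 50% growth inhibition, from triplicate assays.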

HL-60 [7] = test: Induction of apoptosis in human HL60 cells assessed as non-viable cells at 30 uM after 8 hrs using annexin-V FITC and PI staining by flow cytometry; type: functional; summary of the method: as §1
[8] = Cytotoxicity against human CRL1579 cells assessed as cell viability after 48 hrs by MTT assay; type: functional, cell-based; summary of the method: as §3
HL-60 [9] = test: Induction of apoptosis in human HL60 cells assessed as late apoptotic cells at 30 uM after 8 hrs using annexin-V FITC and PI staining by flow cytometry; type: functional; summary of the method: as §1
HL-60 [10] = test: Induction of apoptosis in human HL60 cells assessed as increase in cleaved caspase-3 level at 30 uM after 24 hrs by Western blot analysis; type: functional, cell-based; summary of the method: as §2
HL-60 [11] = test: Induction of apoptosis in human HL60 cells assessed as viable cells at 30 uM after 8 hrs using annexin-V FITC and PI staining by flow cytometry; type: functional; settings: HL-60, 8 h, read-out: Activity; summary of the method: as §1
HL-60 [12] = test: Induction of apoptosis in human HL60 cells assessed as increase in cleaved caspase-9 level at 30 uM after 24 hrs by Western blot analysis; type: functional, cell-based; summary of the method: as §2
HL-60 [13] = test: Induction of apoptosis in human HL60 cells assessed as increase in cleaved caspase-8 level at 30 uM after 24 hrs by Western blot analysis; type: functional, cell-based; summary of the method: as §2
HL-60 [14] = test: Induction of apoptosis in human HL60 cells assessed as viable cells at 30 uM after 24 hrs using annexin-V FITC and PI staining by flow cytometry; type: functional; settings: HL-60, 24 h, read-out: Activity; summary of the method: as §1
HL-60 [15] = test: Induction of apoptosis in human HL60 cells assessed as non-viable cells at 30 uM after 24 hrs using annexin-V FITC and PI staining by flow cytometry; type: functional; summary of the method: as §1
A549 = test: Cytotoxicity against human A549 cells assessed as cell viability after 48 hrs by MTT assay; type: functional, cell-based; settings: A549, 48 h; summary of the method: as §3
[16] = Cytotoxicity against human RPMI 1788 cells assessed as cell viability after 48 hrs by MTT assay; type: cell-based; settings: RPMI-1788, 48 h; summary of the method: as §3
HL-60 [17] = test: Selectivity index, ratio of IC50 for human RPMI 1788 cells to IC50 for human HL60 cells; type: functional
HL-60 [18] = test: Induction of apoptosis in human HL60 cells assessed as decrease in procaspase-8 level at 30 uM after 24 hrs by Western blot analysis; type: functional, cell-based; summary of the method: as §2
SK-BR-3 = test: Cytotoxicity against human SK-BR-3 cells assessed as cell viability after 48 hrs by MTT assay; type: functional, cell-based; settings: SK-BR-3, 48 h; summary of the method: as §3
[19] = Cytotoxicity against human AZ-521 cells assessed as cell viability after 48 hrs by MTT assay; type: functional, cell-based; settings: AZ-521, 48 h; summary of the method: as §3

| SMILES | Activity (HL-60 [1]) [%] | Activity (HL-60 [2]) | Activity (HL-60 [3]) [%] | Activity (HL-60 [4]) | Activity (HL-60 [5]) [%] | pIC50 (HL-60 [6]) | Activity (HL-60 [7]) [%] | pIC50 [8] | Activity (HL-60 [9]) [%] | Activity (HL-60 [10]) | viability at 30 µM (HL-60 [11]) [%] | Activity (HL-60 [12]) | Activity (HL-60 [13]) | viability at 30 µM (HL-60 [14]) [%] | Activity (HL-60 [15]) [%] | pIC50 (A549) | pIC50 [16] | Ratio IC50 (HL-60 [17]) | pIC50 (SK-BR-3) | pIC50 [19] | further results |
| --- | --- | --- | --- | --- | --- | --- | --- | --- | --- | --- | --- | --- | --- | --- | --- | --- | --- | --- | --- | --- | --- |
| CC1(C)C(=O)C=C[C@]2(C)[C@H]3CC[C@@]4(C)[C@H](c5ccoc5)OC(=O)[C@H]5O[C@]54[C@]3(C)[C@H](OC(=O)c3ccccc3)C[C@@H]12 | 41.4 | Active | 10.5 | Active | 45.7 | 5.54 | 0.7 | < 4.70 | 0.7 | Active | 88.1 | Active | Active | 9.9 | 3 | < 4.70 | 5.70 | 0.69 | < 4.70 | < 4.70 | Activity (HL-60 [18]): Active |
| COC(=O)C[C@H]1[C@]2(C)C3=C(C)[C@H](c4ccoc4)C[C@H]3O[C@@H]2[C@@H]2OC[C@]3(C)C=CC(=O)[C@@]1(C)[C@@H]23 | 18.7 | Active | 10.9 | Active | 28.1 | 5.57 | 3.5 | 4.85 | 11.8 | Active | 73.7 | Active | Active | 49.8 | 3.4 | 5.03 | 5.57 | 1 | 5.77 | 5.62 | Activity (HL-60 [18]): Active |
| CC1(C)C(=O)C=C[C@]2(C)[C@H]3CC[C@@]4(C)[C@H](c5ccoc5)C(=O)[C@H]5O[C@]54[C@]3(C)[C@H](OC(=O)c3ccccc3)C[C@@H]12 | 51.8 | Active | 38.7 | Active | 15.5 | 5.51 | 1.4 | < 4.70 | 3 | Active | 56.9 | Active | Active | 28.2 | 4.5 | < 4.70 | 4.79 | 5.19 | < 4.70 | 5.08 | Activity (HL-60 [18]): Active |
| C/C=C(/C)C(=O)O[C@H]1C[C@@H](O)[C@@]2(C)CO[C@H]3[C@H]4O[C@@H]5C[C@@H](c6ccoc6)C(C)=C5[C@@]4(C)[C@H](CC(=O)OC)[C@]1(C)[C@@H]32 | – | – | – | – | – | < 4.70 | – | < 4.70 | – | – | – | – | – | – | – | < 4.70 | – | – | < 4.70 | < 4.70 | – |
| CC(=O)O[C@@H]1C[C@H]2C(C)(C)C(=O)C=C[C@]2(C)[C@H]2CC[C@]3(C)C(=CC(=O)[C@@H]3c3ccoc3)[C@@]21C [17-EPIAZADIRADIONE] | – | – | – | – | – | 4.90 | – | < 4.70 | – | – | – | – | – | – | – | < 4.70 | – | – | < 4.70 | < 4.70 | – |
